ChEMBL document CHEMBL4699431, “Design and synthesis of substituted (1-(benzyl)-1H-1,2,3-triazol-4-yl)(piperazin-1-yl)methanone conjugates: study on their apoptosis inducing ability and tubulin polymerization inhibition” (RSC Med Chem, 2020)
Activity calls are given as the source filed them. No cut-off for these calls is given here.

Assays:
BT-474 [1] = experiment: Induction of morphological changes in human BT-474 cells assessed as […] incubated for 48 hrs by phase-contrast microscope method; format: functional, cell-based; settings: dose microM 0.5-2.5, time 48.0 hrs
Outline: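 Plated at 5×10^4 cells/well, dosed after 24 h at 0.5, 1 and 2.5 μM. After 48 h, morphology was examined and photographed under phase-contrast microscopy.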

BT-474 [2] = experiment: Cell cycle arrest in human BT-474 cells assessed as decrease in G0/G1 accumulation in phase at 1 uM by propidium iodide staining based flow cytometry(reference value: 60.53%); format: functional; parameters: scale not given: the % may be the effect or the level left
Outline: (§1)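 Seeded at 1 x 10⁵ cells/well, after 24 h serum-starved 6 h to synchronize, then returned to FBS-containing medium and treated at 0.5, 1 and 2.5 μM. Harvested cells were PBS-washed, fixed in ice-cold 70% ethanol, stained with propidium iodide (50 μg/mL) plus RNase A for 20 min at 37 °C in the dark. About 10,000 events analysed by flow cytometry.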

HaCaT = experiment: Cytotoxicity against human HaCaT cells assessed as reduction in cell viability incubated for 48 hrs by MTT assay; format: functional, cell-based
Outline: (§2)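 Cells plated at 3000-4500 per well and treated after 24 h. DMSO stocks (20 mM) were diluted in medium to final DMSO <0.1%, twofold series […], 48 h. MTT (0.5 mg/mL) was added for 4 h, formazan dissolved in DMSO, absorbance read at 570 nm.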

BT-474 [3] = experiment: Cell cycle arrest in human BT-474 cells assessed as increase in accumulation in S phase at 0.5 uM by propidium iodide staining based flow cytometry(reference value: 2.22%); format: functional; outline: as §1
BT-474 [4] = experiment: Cell cycle arrest in human BT-474 cells assessed as increase in accumulation in G2/M phase at 2.5 uM by propidium iodide staining based flow cytometry(reference value: 19.35%); format: functional; outline: as §1
BT-474 [5] = experiment: Cell cycle arrest in human BT-474 cells assessed as decrease in G0/G1 accumulation in phase at 0.5 uM by propidium iodide staining based flow cytometry(reference value: 60.53%); format: functional; parameters: scale not given: the % may be the effect or the level left; outline: as §1
BT-474 [6] = experiment: Cell cycle arrest in human BT-474 cells assessed as increase in accumulation in S phase at 1 uM by propidium iodide staining based flow cytometry(reference value: 2.22%); format: functional; outline: as §1
Tubulin (Homo sapiens) = Tubulin (Homo sapiens) (UniProt P68371+Q9H4B7+P0DPH7+P68366+Q13509+Q71U36+P04350+Q3ZCM7+P07437+P68363+Q9BQE3+Q6PEY2+Q13885+Q9BVA1+Q9BUF5); experiment: Inhibition of tubulin (unknown origin) polymerization by cell free in vitro assay; format: protein-complex assay
MCF7 = experiment: Cytotoxicity against human MCF-7 cells assessed as reduction in cell viability incubated for 48 hrs by MTT assay; format: functional, cell-based; settings: MCF7, 48 h; outline: as §2
BT-474 [7] = experiment: Cytotoxicity against human BT-474 cells assessed as reduction in cell viability incubated for 48 hrs by MTT assay; format: functional, cell-based; settings: BT-474, 48 h; outline: as §2
BT-474 [8] = experiment: Cell cycle arrest in human BT-474 cells assessed as decrease in G0/G1 accumulation in phase at 2.5 uM by propidium iodide staining based flow cytometry(reference value: 60.53%); format: functional; parameters: scale not given: the % may be the effect or the level left; outline: as §1

inhibition (Tubulin (Homo sapiens)): Active
Compound: O=C(c1cn(Cc2cccc(Oc3ccccc3)c2)nn1)N1CCN(S(=O)(=O)c2ccc(Br)cc2)CC1
Activity (BT-474 [1]): Active | Activity (BT-474 [2]): 9.64% | IC50 (HaCaT): 3680 nM | Activity (BT-474 [3]): 7.02% | Activity (BT-474 [4]): 63.41% | Activity (BT-474 [5]): 10.83% | Activity (BT-474 [6]): 5.85% | IC50 (MCF7): 2340 nM | IC50 (BT-474 [7]): 990 nM | Activity (BT-474 [8]): 9.09%
